HUVEC inhibit: human endothelial cell proliferation inhibition; HUVEC proliferation, CellTiter-Glo luminescence, 72 h; hits give low values; viability, % at 10 µM (by protocol); actives 1.1% (n = 86,000);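 active = viability at or below 30%; inactive = viability above 30%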;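 also: 100% = median luminescence of DMSO-only cell control wells on each plate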
Lung fibro prol: blocks proliferation of human lung fibroblasts; viability, % at 10 µM; actives 1.1% (n = 85,000); LL 47 human lung fibroblast viability, ATP luminescence; hits give low values;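 active = viability at or below 50% in the single dose screen; inactive = viability above 50%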;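 also: compound exposure lasted 72 h before the ATP readout; 100% = median luminescence of untreated cell-only wells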
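Assay system: human lung fibroblast line LL 47, low passage. Input: 1,150 fibroblasts seeded per well. Times: overnight cell rest, 72 h compound treatment at 37 °C. Evaluation: % viability of median cell-only signal. Technique: luminescent ATP detection, CellTiter-Glo. Control set: cell-only wells, no compound.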
HCT116 bCat-KO: beta-catenin-lacking colon tumor cell growth suppression; HCT116 beta-catenin knockout viability, CellTiter-Glo, 60 h; hits give low values; viability, % at 10 µM; actives 1.5% (n = 140,000);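 active = viability at or under a set limit, the compound median less 4 SD, cut at about 6% in these data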;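 also: 0% = Hyamine 1622 control at 20 µM and 100% = untreated cell control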
PTEN del growth: growth suppressors of cells with PTEN tumor suppressor deletion. HCT116 PTEN-null viability, CellTiter-Glo, 60 h; hits give low values. viability, % at 10 µM. actives 1.2% (n = 140,000). AID 827;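 active = viability at or below a set limit, 4 SD under the median of all tested compounds, cut at about 3.7% in these data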;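 also: PTEN knockout HCT116 line with beta catenin targeted HCT116 as companion control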
H69AR growth 86K: growth inhibitors of human H69AR lung tumor cells | H69AR lung tumor viability, ATP luminescence, 72 h; hits give low values | viability, % at 10 µM | actives 6% (n = 85,000);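 active = viability at or below 40%; inactive = viability above 40%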;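 also: multidrug resistant small cell line overexpressing MRP-1 efflux transporter; 100% = mean luminescence of untreated control wells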
* = called active by the depositor. This is one part of a sample in which hits are shown more often than they occur.

Screening CC(=O)C(Sc1ncnc2c1nnn2-c1ccc(F)cc1)C(=O)N(C)C (stereo not drawn) returned HUVEC inhibit 89, Lung fibro prol 107, HCT116 bCat-KO 99, PTEN del growth 99 and H69AR growth 86K 12*.
Screening Cc1ccc(-n2nnnc2SCC(=O)Nc2ncc(Cc3ccccc3Cl)s2)cc1 returned HCT116 bCat-KO 59 and PTEN del growth 98.
For CCNC(=O)CCSc1nnc(-c2ccco2)o1 the results were HCT116 bCat-KO 98 and PTEN del growth 101.
Cn1c(=O)[nH]c(=O)c2c1nc(N1CCN(Cc3ccccc3)CC1)n2CCCc1ccccc1 was read as HUVEC inhibit 85, Lung fibro prol 93, HCT116 bCat-KO 5.6*, PTEN del growth 6 and H69AR growth 86K 71.
`Cc1c(C(=O)OCC(=O)NCc2ccc3c(c2)OCO3)cccc1[N+](=O)[O-]` gave HCT116 bCat-KO 84 and PTEN del growth 89.
`CC(C)OCCCN1C(=O)c2[nH]nc(-c3ccccc3O)c2C1c1cccc(Cl)c1` (stereo not drawn) gave HUVEC inhibit 5.7*, Lung fibro prol 86, HCT116 bCat-KO 40, PTEN del growth 19 and H69AR growth 86K 6.5*.
Cc1cc(C)c2nc(N3CCCN(C(=O)c4ccco4)CC3)c(C#N)cc2c1 was read as HUVEC inhibit 98, Lung fibro prol 97, HCT116 bCat-KO 11, PTEN del growth 8 and H69AR growth 86K 35*.
For CCOC(=O)c1c(NC(=O)CN2CCCCC2)sc2c1CCC(C=O)=C2Cl the results were HCT116 bCat-KO 62 and PTEN del growth 33.
`O=S(=O)(c1ccc(Oc2ncnc3scc(-c4ccccc4)c23)cc1)N1CCOCC1` gave HUVEC inhibit 86, Lung fibro prol 88, HCT116 bCat-KO 54, PTEN del growth 42 and H69AR growth 86K 37*.
COc1cc(-c2nnc(COC(=O)c3c4c(nc5ccccc35)CCCC4)o2)cc(OC)c1OC was read as HCT116 bCat-KO 66 and PTEN del growth 66.
`CCOC(=O)C1=C(C)Nc2ncnn2C1/C=C/c1ccccc1` (stereo not drawn) gave HUVEC inhibit 81, Lung fibro prol 75, HCT116 bCat-KO 81, PTEN del growth 73 and H69AR growth 86K 23*.
For Cc1cccc(S(=O)(=O)c2c(N)n(/N=C/c3ccccc3)c3nc4ccccc4nc23)c1 the results were HUVEC inhibit 99, Lung fibro prol 93, HCT116 bCat-KO 53, PTEN del growth 53 and H69AR growth 86K 44.
Nc1ccc(S(=O)(=O)N2CCCc3ccccc32)cc1 was read as HUVEC inhibit 90, Lung fibro prol 90, HCT116 bCat-KO 83, PTEN del growth 90 and H69AR growth 86K 58.
For CC(C)CC(=O)NC(Nc1ccc([N+](=O)[O-])cc1)C(Cl)(Cl)Cl (stereo not drawn) the results were HCT116 bCat-KO 28 and PTEN del growth 33.
Cc1cc(C)cc(NC2=NC3(CCCCC3)N=C(N)N2)c1 was read as HUVEC inhibit 63, Lung fibro prol 56, HCT116 bCat-KO 21, PTEN del growth 22 and H69AR growth 86K 18*.
Screening C#CCSc1nc(-c2cccs2)ccc1C#N returned HUVEC inhibit 57, Lung fibro prol 82, HCT116 bCat-KO 95, PTEN del growth 88 and H69AR growth 86K 43.
For CCn1c2ccccc2c2cc(NC(=O)CSc3nnc(-c4ccc(OC)cc4)n3N)ccc21 the results were HUVEC inhibit 48, Lung fibro prol 56, HCT116 bCat-KO 35, PTEN del growth 30 and H69AR growth 86K 27*.
CCN(CC)CCCN1CC(O)=C(c2nc3ccccc3s2)C1=N was read as HUVEC inhibit 79, Lung fibro prol 89, HCT116 bCat-KO 95, PTEN del growth 97 and H69AR growth 86K 87.
For Cc1ccc(NC(=O)c2oc3ccc(S(=O)(=O)N4CCOCC4)cc3c2C)cc1C the results were HUVEC inhibit 60, Lung fibro prol 83, HCT116 bCat-KO 62, PTEN del growth 62 and H69AR growth 86K 37*.
COc1ccc(C(=O)N=c2sc3c(C)ccc(OC)c3n2C)cc1 was read as HCT116 bCat-KO 74 and PTEN del growth 64.
`CCc1ccccc1NC(=O)CN(C)C(=O)Cn1ncc(Cl)c(Cl)c1=O` gave HCT116 bCat-KO 1.8* and PTEN del growth 1.8*.
CC1(C)N=C(SCC(=O)Nc2ccc(Cl)cc2)C(c2ccc(Cl)cc2)=N1 was read as HUVEC inhibit 77, Lung fibro prol 95, HCT116 bCat-KO 46, PTEN del growth 36 and H69AR growth 86K 8.4*.
For COc1ccc(-c2[nH]ncc2-c2ccc(Cl)cc2)c(O)c1 the results were HUVEC inhibit 52, Lung fibro prol 88, HCT116 bCat-KO 89, PTEN del growth 72 and H69AR growth 86K 14*.
Screening CCOc1ccccc1C(=O)N[C@H](C(=O)OCc1cc([N+](=O)[O-])cc2c1OCOC2)C(C)C returned HCT116 bCat-KO 60 and PTEN del growth 56.
CC(NC(=O)/C(C#N)=C/c1ccc(Cl)c([N+](=O)[O-])c1)c1ccccc1 (stereo not drawn) was read as HCT116 bCat-KO 1.6* and PTEN del growth 1.2*.
O=C(/C=C/c1ccccc1Cl)c1cccnc1 was read as HUVEC inhibit 21*, Lung fibro prol 76, HCT116 bCat-KO 96, PTEN del growth 93 and H69AR growth 86K 1.2*.
For Cc1ccc(S(=O)(=O)Nc2ccc(NC(=O)Nc3cccc(C(F)(F)F)c3)cc2)cc1 the results were HCT116 bCat-KO 1.2* and PTEN del growth 1.6*.
`Cc1ccc2nc(NC3=NCN(Cc4ccco4)CN3)nc(C)c2c1` gave HUVEC inhibit 87, Lung fibro prol 79 and H69AR growth 86K 59.
`COc1ccc(CNc2nc3nc4c(c(=O)n3[nH]2)CCC4)cc1` gave HUVEC inhibit 92, Lung fibro prol 100, HCT116 bCat-KO 89, PTEN del growth 88 and H69AR growth 86K 97.
`Cn1c(SCC(=O)N2c3ccccc3Sc3ccccc32)nc2ccccc21` gave HCT116 bCat-KO 82 and PTEN del growth 74.
For COc1ccc2oc(=O)c(C(=O)Oc3ccc(NC(C)=O)cc3)cc2c1 the results were HCT116 bCat-KO 113 and PTEN del growth 100.
For Cc1ccc(C2(C(F)(F)F)NC(=O)N3CCCN=C3S2)cc1 (stereo not drawn) the results were HUVEC inhibit 90, Lung fibro prol 88, HCT116 bCat-KO 100, PTEN del growth 97 and H69AR growth 86K 102.
`CC(=O)N1CCN(c2ccc(NC(=O)c3ccc4c(c3)OCCO4)cc2)CC1` gave HUVEC inhibit 100, Lung fibro prol 95, HCT116 bCat-KO 73, PTEN del growth 75 and H69AR growth 86K 105.
`Cc1cc(C)nc(SC2=CS(=O)(=O)c3ccccc32)n1` gave HUVEC inhibit 94, Lung fibro prol 58, HCT116 bCat-KO 2.0*, PTEN del growth 1.8* and H69AR growth 86K 5.8*.
`CC1CCCCN1S(=O)(=O)c1ccc(C(=O)Nc2nnc(-c3ccccc3Cl)o2)cc1` (stereo not drawn) gave HUVEC inhibit 3.7*, Lung fibro prol 64, HCT116 bCat-KO 23, PTEN del growth 17 and H69AR growth 86K 52.
Screening Cc1cc(C(=O)NCCN2CCN(c3cccc(Cl)c3)CC2)n(-c2ccccc2)n1 returned HUVEC inhibit 53, Lung fibro prol 58, HCT116 bCat-KO 10, PTEN del growth 19 and H69AR growth 86K 29*.

High-throughput results from PubChem.
